Measured values: ChEMBL document CHEMBL1649427, “Inactivation of the glycoside hydrolase NagZ attenuates antipseudomonal beta-lactam resistance in Pseudomonas aeruginosa” (Antimicrob Agents Chemother, 2009)
In brackets after ≈: the same amount, converted by molar mass.

Assays:
Pseudomonas aeruginosa [1] = experiment: Antimicrobial activity against nagZ gene-deficient Pseudomonas aeruginosa PAO1 harboring wild type nagZ gene after 18 hrs by broth microdilution method; assay type: functional; details: PAO1, 18 h
[2] = biological target: Beta-lactamase (Pseudomonas aeruginosa (strain ATCC 15692 / PAO1 / 1C / PRS 101 / LMG12228)) (UniProt P24735); experiment: Activity of beta-lactamase AmpC in Pseudomonas aeruginosa PAO1 harboring deltaampD::lox deltaampDh2::lox deltaampDh3::lox deltanagZ::Gm assessed as nitrocefin hydrolysis after 3 hrs by spectrophotometric analysis
Summary of the method: (§1)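 Strains grown in Mueller-Hinton broth at 37°C to OD600 ~0.5, then cultured 3 h at 37°C with 50 μg/ml cefoxitin (induced) or without. Crude sonic lysates assayed in triplicate at 37°C by continuous assay: nitrocefin (initial 100 μM) hydrolysis followed at 485 nm for 5 min. Specific activity expressed as nmol nitrocefin hydrolyzed/min/mg protein.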

Pseudomonas aeruginosa [3] = experiment: Antimicrobial activity against nagZ gene-deficient Pseudomonas aeruginosa PAO1 after 18 hrs by broth microdilution method; assay type: functional; details: PAO1, 18 h
Summary of the method: (§2)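 CLSI broth microdilution in cation-adjusted Mueller-Hinton medium with serial β-lactam dilutions. Each well holds 200 μl broth inoculated with ~10⁴ cells from starter cultures at OD600 ~0.5. Plates shaken at 37°C for 18 h. The MIC is read as the lowest antibiotic concentration showing no growth. Triplicate determinations.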

[4] = biological target: Beta-lactamase (Pseudomonas aeruginosa (strain ATCC 15692 / PAO1 / 1C / PRS 101 / LMG12228)) (UniProt P24735); experiment: Activity of beta-lactamase AmpC in Pseudomonas aeruginosa PAO1 harboring deltaampD::lox deltaampDh2::lox deltaampDh3::lox assessed as nitrocefin hydrolysis after 3 hrs by spectrophotometric analysis; summary of the method: as §1
[5] = biological target: Beta-lactamase (Pseudomonas aeruginosa (strain ATCC 15692 / PAO1 / 1C / PRS 101 / LMG12228)) (UniProt P24735); experiment: Activity of beta-lactamase AmpC in Pseudomonas aeruginosa nagZ gene-deficient PAO1 assessed as nitrocefin hydrolysis after 3 hrs by spectrophotometric analysis; summary of the method: as §1
Pseudomonas aeruginosa [6] = experiment: Antimicrobial activity against Pseudomonas aeruginosa PAO1 harboring deltaampD::lox deltaampDh2::lox deltaampDh3::lox after 18 hrs by broth microdilution method; assay type: functional; details: PAO1, 18 h; summary of the method: as §2
Pseudomonas aeruginosa [7] = experiment: Antimicrobial activity against Pseudomonas aeruginosa PAO1 after 18 hrs by broth microdilution method; assay type: functional; details: PAO1, 18 h; summary of the method: as §2
Pseudomonas aeruginosa [8] = experiment: Antimicrobial activity against nagZ gene-deficient Pseudomonas aeruginosa PAO1 harboring plasmid pUCP27 after 18 hrs by broth microdilution method; assay type: functional; details: PAO1, 18 h
[9] = biological target: Beta-lactamase (Pseudomonas aeruginosa (strain ATCC 15692 / PAO1 / 1C / PRS 101 / LMG12228)) (UniProt P24735); experiment: Activity of beta-lactamase AmpC in Pseudomonas aeruginosa PAO1 assessed as nitrocefin hydrolysis after 3 hrs by spectrophotometric analysis; summary of the method: as §1
Pseudomonas aeruginosa [10] = experiment: Antimicrobial activity against Pseudomonas aeruginosa PAO1 harboring deltaampD::lox deltaampDh2::lox delta ampDh3::lox after 18 hrs by broth microdilution method; assay type: functional; details: PAO1, 18 h; summary of the method: as §2
Beta-hexosaminidase = Beta-hexosaminidase (Pseudomonas aeruginosa (strain ATCC 15692 / PAO1 / 1C / PRS 101 / LMG12228), UniProt Q9HZK0); experiment: Inhibition of Pseudomonas aeruginosa PAO1 nagZ gene after 1.5 hrs by fluorescence spectrophotometry
Summary of the method: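 Cultures in Mueller-Hinton broth were grown at 37°C to OD600 ~0.5, diluted to 0.25 and grown 1.5 h more. Cells were PBS-washed and sonicated. Lysate protein (15 μg) was incubated with 2 mM 4-MUGlcNAc in PBS pH 7.4 at 37°C for 1–8 h, then quenched with glycine-NaOH pH 10.7. 4-MU fluorescence was read at ex 360/em 450 nm, in triplicate, with heat-denatured lysate controls.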

Beta-lactamase (Pseudomonas aeruginosa (strain ATCC 15692 / PAO1 / 1C / PRS 101 / LMG12228)), sequence (P24735 27-397 limits assumed): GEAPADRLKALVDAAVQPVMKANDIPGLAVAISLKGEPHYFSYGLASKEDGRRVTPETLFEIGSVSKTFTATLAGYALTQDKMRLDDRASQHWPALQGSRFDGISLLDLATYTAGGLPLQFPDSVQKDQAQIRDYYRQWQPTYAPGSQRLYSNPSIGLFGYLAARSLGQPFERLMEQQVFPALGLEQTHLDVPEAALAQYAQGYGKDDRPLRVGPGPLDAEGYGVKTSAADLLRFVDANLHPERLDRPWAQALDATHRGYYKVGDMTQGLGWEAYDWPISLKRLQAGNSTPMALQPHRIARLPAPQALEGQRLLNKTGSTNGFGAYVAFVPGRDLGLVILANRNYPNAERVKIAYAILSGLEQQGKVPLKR
Beta-hexosaminidase, sequence (Q9HZK0 whole entry): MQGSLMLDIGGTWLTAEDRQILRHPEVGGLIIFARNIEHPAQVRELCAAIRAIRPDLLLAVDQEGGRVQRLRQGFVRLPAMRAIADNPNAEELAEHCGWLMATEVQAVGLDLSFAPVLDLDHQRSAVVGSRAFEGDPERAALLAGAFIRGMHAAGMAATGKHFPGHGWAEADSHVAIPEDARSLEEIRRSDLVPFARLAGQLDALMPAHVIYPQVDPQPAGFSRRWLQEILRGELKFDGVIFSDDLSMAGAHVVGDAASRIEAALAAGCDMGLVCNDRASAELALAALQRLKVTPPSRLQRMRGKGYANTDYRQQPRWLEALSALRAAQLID

| Ki (Beta-hexosaminidase) [µM] | Structure (SMILES) | MIC (Pseudomonas aeruginosa [1]) [µg/mL] | Activity [2] [nmol] | MIC (Pseudomonas aeruginosa [3]) [µg/mL] | Activity [4] [nmol] | Activity [5] [nmol] | MIC (Pseudomonas aeruginosa [6]) [µg/mL] | MIC (Pseudomonas aeruginosa [7]) [µg/mL] | MIC (Pseudomonas aeruginosa [8]) [µg/mL] | Activity [9] [nmol] | MIC (Pseudomonas aeruginosa [10]) [µg/mL] |
| --- | --- | --- | --- | --- | --- | --- | --- | --- | --- | --- | --- |
|  | CO[C@@]1(NC(=O)Cc2cccs2)C(=O)N2C(C(=O)O)=C(COC(N)=O)CS[C@@H]21 [CEFOXITIN] | 1200 (≈ 2.81 mM) | 1020 | 800 (≈ 1.87 mM) | 3940 | 95 | 3200 (≈ 7.49 mM) | 1600 (≈ 3.74 mM) | 600 (≈ 1.4 mM) | 230 | 3200 (≈ 7.49 mM) |
| 3.5 | CCC(CC)C(=O)N[C@H]1/C(=N/OC(=O)Nc2ccccc2)O[C@H](CO)[C@@H](O)[C@@H]1O |  |  |  |  |  |  |  |  |  |  |
